Laboratory results published in ChEMBL document CHEMBL1833940, “Discovery of 3-(2,6-dichloro-3,5-dimethoxy-phenyl)-1-{6-[4-(4-ethyl-piperazin-1-yl)-phenylamino]-pyrimidin-4-yl}-1-methyl-urea (NVP-BGJ398), a potent and selective inhibitor of the fibroblast growth factor receptor family of receptor tyrosine kinase” (J Med Chem, 2011).
The source made the active and inactive calls. No cut-off for these calls is given here.

Assays:
[1] = Inhibition of LCK-B-mediated proliferation of mouse BAF3 cells transformed with Tel-kinase construct; type: cell-based
How it was run: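 Murine BaF3 cells made IL-3-independent by a Tel-kinase fusion were grown in RPMI-1640 with 10% FBS. Cells were seeded at 4250 per well with DMSO-diluted compound and incubated 48 h at 37 °C. Viability was read by Bright-Glo luminescence.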

BaF3 = assay: Antiproliferative activity against mouse BAF3 cell line transformed with TEL-FGFR3 construct after 48 hrs by luciferase bioluminescent assay; type: functional, cell-based; conditions: BaF3, 48 h
How it was run: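 IL-3-independent BaF3 or BaF3 Tel-TK cells were grown in RPMI-1640 with 10% FBS and seeded at 4250 cells/well in 384-well plates. Compound serially diluted in DMSO was pin-transferred, followed by 48 h at 37 °C, 5% CO2. Viability was read by Bright-Glo luciferase luminescence.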

[2] = target: Tyrosine-protein kinase Yes (Homo sapiens, UniProt P07947); assay: Inhibition of recombinant YES kinase
How it was run: (§1)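 Purified recombinant kinases under optimized conditions with peptide substrates. ATP was set at each kinase's Km. Phosphorylation was read by microfluidic mobility-shift separation of substrate and product; IC50 determined.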

[3] = Inhibition of BCR-ABL-mediated proliferation of mouse BAF3 cells transformed with TEL-Kinase construct; type: cell-based
[4] = Tmax in tumor of RT112/luc1 cells implanted athymic nude mouse at 5 mg/kg, iv by LC/MS/MS analysis; type: ADME, organism-based, Neoplasm; parameters: dose 5 mg/kg, route intravenous
How it was run: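 Female athymic nude mice carrying subcutaneous RT112/luc1 tumors (ca. 300–400 mm3). Dosing was 5 mg/kg iv by tail vein in NMP/PEG200 (1:9) or 20 mg/kg by oral gavage as a suspension in PEG300/D5W (2:1). Groups (n = 4) were sacrificed from 0.083 to 24 h. Plasma and tumor were measured by LC-MS/MS (LOQ 5 ng/mL, 10 ng/g). Noncompartmental analysis used the linear trapezoidal AUC; F was calculated from dose-normalized AUC.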

Rattus norvegicus [5] = assay: Dose normalized AUC in Wistar rat at 10 mg/kg, po by LC-MS/MS analysis; type: ADME, organism-based; parameters: dose 10 mg/kg, route oral; conditions: in vivo
How it was run: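 Female Wistar rats received either an iv femoral-vein dose of 5 mg/kg in NMP/PEG200 (1:9) or an oral dose of monophosphate salt at 10 mg/kg (free base) in acetate buffer pH 4.6/PEG300. Plasma was sampled by sublingual bleeding at 0.083–24 h (n = 4 staggered, or n = 3–4 serial). Plasma levels were measured by LC-MS/MS (LOQ 10 ng/mL).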

[6] = target: Tyrosine-protein kinase Mer (Homo sapiens, UniProt Q12866); assay: Inhibition of recombinant MER
How it was run: (§2)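 Purified recombinant kinases under optimized conditions, with peptide substrates and ATP at each kinase's Km. Phosphorylation was read out by microfluidic mobility shift, and IC50 values were obtained.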

[7] = target: Hepatocyte growth factor receptor (Homo sapiens, UniProt P08581); assay: Inhibition of recombinant MET
How it was run: (§3)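 Purified recombinant kinases were tested under optimized conditions with peptide substrates. ATP was set at each kinase's Km. Phosphorylation was read out by microfluidic mobility shift, and IC50 values were determined.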

[8] = target: MAP kinase-activated protein kinase 2 (Homo sapiens, UniProt P49137); assay: Inhibition of recombinant MK2
How it was run: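 Purified recombinant kinases with peptide substrates and ATP at each kinase's Km. Read-out was microfluidic mobility shift.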

[9] = target: Interleukin-1 receptor-associated kinase 4 (Homo sapiens, UniProt Q9NWZ3); assay: Inhibition of recombinant IRAK4; how it was run: as §1
[10] = target: RAC-alpha serine/threonine-protein kinase (Homo sapiens, UniProt P31749); assay: Inhibition of recombinant PKBalpha; how it was run: as §1
[11] = target: Serine/threonine-protein kinase N1 (Homo sapiens, UniProt Q16512); assay: Inhibition of recombinant PKN1; how it was run: as §1
[12] = target: Tyrosine-protein kinase SYK (Homo sapiens, UniProt P43405); assay: Inhibition of recombinant SYK; how it was run: as §2
[13] = target: Phosphatidylinositol 3-kinase catalytic subunit type 3 (Homo sapiens, UniProt Q8NEB9); assay: Inhibition of recombinant VPS34 by luminescent kinase assay
[14] = target: Tyrosine-protein kinase ZAP-70 (Homo sapiens, UniProt P43403); assay: Inhibition of recombinant ZAP70; how it was run: as §3
Rattus norvegicus [15] = assay: Inhibition of FGFR autophosphorylation in RT112 tumor bearing nude rowett rat assessed as decrease in pFRS2 concentration at 4.25 to 8.51 mg/kg, po administered as a single dose after 24 hrs by Western blot analysis; type: functional, organism-based
How it was run: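 RT112 tumor-bearing nude Rowett rats (n = 4) received a single oral dose of monophosphate salt at 4.25 or 8.51 mg/kg free base. Tumors were collected at time points up to 24 h and lysed in Tris/Triton buffer with vanadate and protease inhibitors. Western blots were run for pFRS2(Tyr196) and pMAPK, with total FRS2, total MAPK or β-tubulin as loading controls.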

Mus musculus [16] = assay: Toxicity in athymic nude mouse xenografted with human RT112 cells assessed as weight loss at 10 mg/kg, po administered for 12 days; type: organism-based, RT-112; parameters: dose 10 mg/kg, route oral; conditions: in vivo, 288 h
How it was run: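 Female athymic nude mice carried orthotopic RT112/luc1 bladder tumors. Starting 14 days after inoculation, they were dosed orally at 0, 10 or 30 mg/kg/qd for 12 days as a suspension in PEG300/D5W (2:1). Body weight was recorded during treatment. Data are means ± SEM; ANOVA with Dunnett's test versus vehicle.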

Rattus norvegicus [17] = assay: Toxicity in nude Rowett rat xenografted with human RT112 cells assessed as morbidity at 5 mg/kg, po qd administered for 20 days; type: organism-based, RT-112; parameters: dose 5 mg/kg, route oral; conditions: in vivo, 480 h
How it was run: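 Female nude Rowett rats carried subcutaneous RT112 tumors (1 × 10^6 cells in Matrigel), starting at about 100 mm3. The monophosphate salt was gavaged daily for 20 days at 5, 10 or 15 mg/kg (free base) in acetate buffer pH 4.6/PEG300 (1:1), n = 8. Body weight and morbidity were monitored; ANOVA with Dunnett's test.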

RT-112 = assay: Antitumor activity against human RT112 cells xenografted in nude Rowett rat assessed as tumour regression at 10 mg/kg, po qd administered for 20 days; type: functional
How it was run: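 Female nude Rowett rats aged 6–9 weeks were given 1×10^6 RT112 cells subcutaneously in HBSS/50% Matrigel. Treatment began at about 100 mm3 mean tumor volume (n = 8): monophosphate salt in acetate buffer pH 4.6/PEG300 (1:1) by gavage, 5 mL/kg, at 5, 10, 15 mg/kg/qd free base for 20 days. Tumors were measured by caliper (L×W×H×π/6). Readouts were T/C and % regression from start volume.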

Tumour = assay: Drug uptake in tumour of nude Rowett rat bearing human RT112 cells at 8.51 mg/kg, po administered as a single dose after 16 hrs by LC-MS/MS analysis; type: ADME, organism-based, Neoplasm, RT-112; parameters: dose 8.51 mg/kg, route oral; conditions: in vivo
How it was run: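 Nude Rowett rats bearing subcutaneous RT112 tumors (n = 4) received a single gavage of monophosphate salt at 4.25 or 8.51 mg/kg free base in acetate buffer pH 4.6/PEG300. Tumors were collected at intervals after dosing, frozen and homogenized in an equal volume of ice-cold PBS. Compound levels were measured by LC-MS/MS (LOQ 3 ng/mL).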

Mus musculus [18] = assay: Toxicity in athymic nude mouse xenografted with human RT112 cells/luc1 assessed as increase in body weight at 30 mg/kg, po administered for 12 days; conditions: in vivo, 288 h

Serine/threonine-protein kinase N1, sequence (Q16512 whole entry): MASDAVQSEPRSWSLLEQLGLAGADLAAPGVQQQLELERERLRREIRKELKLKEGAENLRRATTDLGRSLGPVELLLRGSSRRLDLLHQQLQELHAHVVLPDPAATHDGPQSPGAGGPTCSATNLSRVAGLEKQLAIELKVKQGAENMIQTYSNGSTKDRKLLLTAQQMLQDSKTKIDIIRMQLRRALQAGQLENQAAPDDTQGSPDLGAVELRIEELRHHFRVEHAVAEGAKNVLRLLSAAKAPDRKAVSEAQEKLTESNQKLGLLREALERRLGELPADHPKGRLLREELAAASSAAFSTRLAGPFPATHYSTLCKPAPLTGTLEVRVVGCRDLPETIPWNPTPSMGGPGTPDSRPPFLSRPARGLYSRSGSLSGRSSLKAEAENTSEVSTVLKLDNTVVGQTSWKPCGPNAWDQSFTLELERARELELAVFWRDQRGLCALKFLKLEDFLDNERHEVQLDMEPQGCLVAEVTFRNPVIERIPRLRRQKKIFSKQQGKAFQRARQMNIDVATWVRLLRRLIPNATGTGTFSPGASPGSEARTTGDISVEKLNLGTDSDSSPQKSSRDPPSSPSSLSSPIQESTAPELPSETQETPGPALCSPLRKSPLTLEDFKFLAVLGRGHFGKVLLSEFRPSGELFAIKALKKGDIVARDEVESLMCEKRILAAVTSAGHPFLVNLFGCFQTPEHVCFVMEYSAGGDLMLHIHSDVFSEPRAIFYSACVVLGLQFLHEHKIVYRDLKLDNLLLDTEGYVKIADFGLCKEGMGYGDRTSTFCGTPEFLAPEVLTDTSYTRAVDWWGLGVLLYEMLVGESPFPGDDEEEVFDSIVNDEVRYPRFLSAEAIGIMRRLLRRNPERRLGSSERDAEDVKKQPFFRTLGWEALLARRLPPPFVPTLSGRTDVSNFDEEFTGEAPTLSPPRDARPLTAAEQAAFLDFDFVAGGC
Tyrosine-protein kinase Mer, sequence (Q12866 whole entry): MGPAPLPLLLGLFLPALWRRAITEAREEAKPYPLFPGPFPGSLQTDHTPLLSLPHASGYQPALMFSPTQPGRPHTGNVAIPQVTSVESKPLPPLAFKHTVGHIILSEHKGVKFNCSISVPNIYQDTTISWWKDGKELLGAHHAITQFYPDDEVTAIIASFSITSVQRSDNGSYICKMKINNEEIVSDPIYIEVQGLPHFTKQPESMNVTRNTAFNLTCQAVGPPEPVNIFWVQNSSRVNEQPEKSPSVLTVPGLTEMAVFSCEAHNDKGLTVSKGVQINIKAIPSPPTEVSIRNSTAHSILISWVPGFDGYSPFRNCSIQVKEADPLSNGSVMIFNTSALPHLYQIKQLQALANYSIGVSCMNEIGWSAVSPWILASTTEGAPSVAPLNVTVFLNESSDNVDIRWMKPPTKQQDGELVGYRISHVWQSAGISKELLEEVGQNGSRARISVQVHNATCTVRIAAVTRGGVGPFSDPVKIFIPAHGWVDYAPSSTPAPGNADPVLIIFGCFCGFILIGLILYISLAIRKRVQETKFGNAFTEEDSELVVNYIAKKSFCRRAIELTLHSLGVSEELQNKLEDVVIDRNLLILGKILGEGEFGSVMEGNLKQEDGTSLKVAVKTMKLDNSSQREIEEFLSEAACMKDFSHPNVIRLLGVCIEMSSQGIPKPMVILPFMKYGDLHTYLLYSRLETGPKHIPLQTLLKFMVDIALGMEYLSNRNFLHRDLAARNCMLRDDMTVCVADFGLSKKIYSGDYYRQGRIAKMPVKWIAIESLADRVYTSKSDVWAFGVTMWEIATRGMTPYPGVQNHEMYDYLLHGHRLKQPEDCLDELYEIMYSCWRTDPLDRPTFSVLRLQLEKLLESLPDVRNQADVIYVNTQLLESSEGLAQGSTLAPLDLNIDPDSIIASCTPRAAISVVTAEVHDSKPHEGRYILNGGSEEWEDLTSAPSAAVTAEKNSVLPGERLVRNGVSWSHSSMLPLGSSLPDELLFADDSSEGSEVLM
Phosphatidylinositol 3-kinase catalytic subunit type 3, sequence (Q8NEB9 whole entry): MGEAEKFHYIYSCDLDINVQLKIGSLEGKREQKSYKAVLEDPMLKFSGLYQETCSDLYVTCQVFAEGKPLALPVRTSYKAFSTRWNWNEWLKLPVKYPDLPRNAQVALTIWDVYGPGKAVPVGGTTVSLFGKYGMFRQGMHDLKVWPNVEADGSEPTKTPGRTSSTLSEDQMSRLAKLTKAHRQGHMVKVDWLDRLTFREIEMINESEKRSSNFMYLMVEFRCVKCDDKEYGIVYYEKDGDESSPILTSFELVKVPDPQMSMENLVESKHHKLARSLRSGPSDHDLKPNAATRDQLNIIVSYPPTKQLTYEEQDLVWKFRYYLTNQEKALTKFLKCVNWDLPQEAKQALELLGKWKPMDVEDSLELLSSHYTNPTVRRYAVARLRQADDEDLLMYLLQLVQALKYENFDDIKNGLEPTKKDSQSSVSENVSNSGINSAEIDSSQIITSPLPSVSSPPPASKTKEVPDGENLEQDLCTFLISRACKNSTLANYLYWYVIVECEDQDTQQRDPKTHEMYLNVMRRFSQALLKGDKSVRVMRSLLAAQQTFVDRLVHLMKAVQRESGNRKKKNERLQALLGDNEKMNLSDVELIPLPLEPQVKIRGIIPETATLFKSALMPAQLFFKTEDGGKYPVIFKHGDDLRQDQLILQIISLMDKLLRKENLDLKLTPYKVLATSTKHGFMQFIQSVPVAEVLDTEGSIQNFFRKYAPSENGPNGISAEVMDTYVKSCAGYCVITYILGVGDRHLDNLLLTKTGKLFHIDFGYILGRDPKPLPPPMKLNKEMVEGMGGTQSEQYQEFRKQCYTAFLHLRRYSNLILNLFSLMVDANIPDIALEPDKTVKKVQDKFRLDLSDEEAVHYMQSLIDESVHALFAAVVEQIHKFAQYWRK
Tyrosine-protein kinase ZAP-70, sequence (P43403 whole entry): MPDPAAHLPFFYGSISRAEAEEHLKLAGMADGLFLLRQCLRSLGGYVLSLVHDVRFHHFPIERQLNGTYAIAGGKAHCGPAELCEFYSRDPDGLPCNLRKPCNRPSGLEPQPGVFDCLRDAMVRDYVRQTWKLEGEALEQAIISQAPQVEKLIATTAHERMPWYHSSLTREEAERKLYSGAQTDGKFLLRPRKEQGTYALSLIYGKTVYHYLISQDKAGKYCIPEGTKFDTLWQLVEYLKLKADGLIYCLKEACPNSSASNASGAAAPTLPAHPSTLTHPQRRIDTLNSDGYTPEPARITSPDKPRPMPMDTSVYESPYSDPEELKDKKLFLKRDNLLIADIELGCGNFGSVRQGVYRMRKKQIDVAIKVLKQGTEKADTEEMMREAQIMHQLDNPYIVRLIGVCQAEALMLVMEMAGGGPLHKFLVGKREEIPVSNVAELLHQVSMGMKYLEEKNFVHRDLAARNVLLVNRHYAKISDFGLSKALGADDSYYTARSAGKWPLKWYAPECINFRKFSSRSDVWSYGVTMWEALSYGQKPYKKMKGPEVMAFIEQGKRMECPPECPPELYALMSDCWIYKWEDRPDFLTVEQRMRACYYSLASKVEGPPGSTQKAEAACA
Hepatocyte growth factor receptor, sequence (P08581 whole entry): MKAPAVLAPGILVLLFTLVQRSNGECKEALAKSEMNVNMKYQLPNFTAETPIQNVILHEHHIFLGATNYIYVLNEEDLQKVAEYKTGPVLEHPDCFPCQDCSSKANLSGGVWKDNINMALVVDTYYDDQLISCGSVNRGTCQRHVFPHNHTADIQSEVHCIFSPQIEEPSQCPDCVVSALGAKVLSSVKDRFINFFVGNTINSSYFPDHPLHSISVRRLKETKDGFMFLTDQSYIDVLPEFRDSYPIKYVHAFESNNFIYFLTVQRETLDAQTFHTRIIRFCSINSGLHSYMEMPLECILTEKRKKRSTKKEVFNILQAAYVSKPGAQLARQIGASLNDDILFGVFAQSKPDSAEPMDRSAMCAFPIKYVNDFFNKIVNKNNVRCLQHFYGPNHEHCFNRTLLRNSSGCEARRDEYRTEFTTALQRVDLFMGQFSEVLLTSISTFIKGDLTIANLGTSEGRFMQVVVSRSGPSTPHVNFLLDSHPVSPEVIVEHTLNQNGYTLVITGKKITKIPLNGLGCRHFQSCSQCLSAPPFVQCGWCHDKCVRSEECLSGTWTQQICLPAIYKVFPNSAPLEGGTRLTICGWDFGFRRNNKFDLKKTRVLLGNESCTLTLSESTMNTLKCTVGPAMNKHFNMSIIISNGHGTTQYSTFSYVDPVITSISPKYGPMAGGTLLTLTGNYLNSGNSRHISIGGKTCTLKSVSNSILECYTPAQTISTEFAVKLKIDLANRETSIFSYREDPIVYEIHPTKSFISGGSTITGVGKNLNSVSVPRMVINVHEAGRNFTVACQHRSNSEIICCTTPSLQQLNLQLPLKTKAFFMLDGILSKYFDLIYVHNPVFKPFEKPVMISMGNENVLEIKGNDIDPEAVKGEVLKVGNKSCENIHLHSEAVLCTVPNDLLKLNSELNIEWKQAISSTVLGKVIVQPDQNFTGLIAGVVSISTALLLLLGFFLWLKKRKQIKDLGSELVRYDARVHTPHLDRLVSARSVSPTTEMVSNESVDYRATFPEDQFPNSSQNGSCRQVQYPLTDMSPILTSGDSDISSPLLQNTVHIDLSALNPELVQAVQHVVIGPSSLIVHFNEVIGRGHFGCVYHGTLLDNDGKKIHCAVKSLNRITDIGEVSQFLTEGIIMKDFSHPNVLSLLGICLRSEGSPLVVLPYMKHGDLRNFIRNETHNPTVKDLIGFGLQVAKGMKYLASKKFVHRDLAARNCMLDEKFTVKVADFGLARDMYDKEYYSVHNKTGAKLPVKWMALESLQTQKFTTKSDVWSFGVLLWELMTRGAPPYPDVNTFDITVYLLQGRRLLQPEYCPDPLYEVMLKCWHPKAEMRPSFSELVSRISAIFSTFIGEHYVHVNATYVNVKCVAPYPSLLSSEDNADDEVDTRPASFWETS

Work on CCN1CCN(c2ccc(Nc3cc(N(C)C(=O)Nc4c(Cl)c(OC)cc(OC)c4Cl)ncn3)cc2)CC1.O=P(O)(O)O [INFIGRATINIB PHOSPHATE] yielded an IC50 [1] of 2.48 µM, an IC50 (BaF3) of 0.002 µM and an IC50 [2] of 1.1 µM. It also gave an IC50 [3] of 2.19 µM, a Tmax [4] of 2 h and an AUC/dose (Rattus norvegicus [5]) of 0.25 µM·h. For the same compound, the IC50 [6] was > 10 µM, the IC50 [7] was > 10 µM and the IC50 [8] was > 10 µM. For the same compound, the IC50 [9] was > 10 µM, the IC50 [10] was > 10 µM and the IC50 [11] was > 10 µM. For the same compound, the IC50 [12] was > 10 µM, the IC50 [13] was > 10 µM and the IC50 [14] was > 10 µM. The inhibition (Rattus norvegicus [15]) was “inactive”, the Activity (Mus musculus [16]) was “Non-toxic” and the Activity (Rattus norvegicus [17]) was “Non-toxic”. It also gave an Activity (RT-112) of 66%, a Drug uptake (Tumour) of 0.62 nmol/g and an Activity (Mus musculus [18]) of 10%.
